Measured values taken from ChEMBL document CHEMBL1156347, “Immunomodulatory constituents from an Ascomycete, Eupenicillium crustaceum, and revised absolute structure of macrophorin D” (J Nat Prod, 2001).
In brackets after ≈: the same amount, converted by molar mass.

Assays:
[1] = Immunosuppressant activity in mouse B cells assessed as inhibition of LPS-induced cell proliferation; type: functional, cell-based
Summary of the method: (§1)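 Splenic lymphocytes from male BALB/c mice aged 7-11 weeks, stimulated with concanavalin A (T cells) or LPS (B cells). Proliferation read as formation of MTT-formazan from exogenous MTT in the lymphocytes. Seven concentrations tested, each point the mean of 3 experiments. IC50 read from the concentration-versus-proliferation curve.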

[2] = Immunosuppressant activity in mouse T cells assessed as inhibition of concanavalin A-induced cell proliferation; type: functional, cell-based; summary of the method: as §1
[3] = system: T-cell; test: Ratio of IC50 for mouse T cells proliferation to IC50 for mouse B cells proliferation; type: functional

Row | SMILES | IC50 [1] [µg/mL] | IC50 [2] [µg/mL] | Ratio IC50 [3]
1 | C=C1CC[C@H]2C(C)(C)CCC[C@]2(C)[C@H]1C[C@@]12O[C@@H]1C(=O)C(COC(=O)C[C@@](C)(O)CC(=O)O)=CC2=O | 2 (≈ 3.98 µM) | 4.5 (≈ 8.95 µM) | 2
2 | C=C1CC[C@H]2C(C)(C)CCC[C@]2(C)[C@H]1C[C@@]12O[C@@H]1C(=O)C(CO)=CC2=O | 0.25 (≈ 0.697 µM) | 0.5 (≈ 1.39 µM) | 2
3 | Cn1cnc([N+](=O)[O-])c1Sc1ncnc2[nH]cnc12 [AZATHIOPRINE] | 2.7 (≈ 9.74 µM) | 2.7 (≈ 9.74 µM) | 
4 | C=CC[C@@H]1/C=C(\C)C[C@H](C)C[C@H](OC)[C@H]2O[C@@](O)(C(=O)C(=O)N3CCCC[C@H]3C(=O)O[C@H](/C(C)=C/[C@@H]3CC[C@@H](O)[C@H](OC)C3)[C@H](C)[C@@H](O)CC1=O)[C@H](C)C[C@@H]2OC [TACROLIMUS ANHYDROUS] | 0.0016 (≈ 0.00199 µM) | 1.5e-05 (≈ 1.87e-05 µM) | 
